Experimental data taken from ChEMBL document CHEMBL3593162, “Novel 9-Alkyl- and 9-Alkylidene-Substituted 1α,25-Dihydroxyvitamin D3 Analogues: Synthesis and Biological Examinations” (J Med Chem, 2015).

How the values were obtained:
[1] = target: T1, Vitamin D3 receptor (Rattus norvegicus) (UniProt P13053); test: Potency index, ratio of 1alpha,25-(OH)2D3 Ki to compound Ki for full length recombinant rat vitamin D receptor
T1 sequence (whole entry): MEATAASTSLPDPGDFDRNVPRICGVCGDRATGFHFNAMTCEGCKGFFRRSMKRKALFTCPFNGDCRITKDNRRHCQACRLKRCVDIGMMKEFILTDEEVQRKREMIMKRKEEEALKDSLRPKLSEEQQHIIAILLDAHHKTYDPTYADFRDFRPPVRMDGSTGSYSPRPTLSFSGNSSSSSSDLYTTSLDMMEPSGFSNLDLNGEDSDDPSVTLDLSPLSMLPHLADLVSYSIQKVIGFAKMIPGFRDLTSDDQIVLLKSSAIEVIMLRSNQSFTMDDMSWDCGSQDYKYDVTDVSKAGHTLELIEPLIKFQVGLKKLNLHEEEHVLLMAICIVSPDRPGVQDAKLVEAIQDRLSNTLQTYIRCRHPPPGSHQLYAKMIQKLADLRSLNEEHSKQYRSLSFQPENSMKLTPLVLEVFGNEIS

[2] = system: HL-60; test: Induction of differentiation of human HL60 promyelocytes to monocytes after 4 days by nitro blue tetrazolium reduction assay; type: functional; conditions: for EC50: Homo sapiens, HL-60, 96 h, read-out: ED50 (the source's name)
Summary of the method: (§1)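 HL-60 cells grown in RPMI-1640 with 10% FBS at 37 °C, 5% CO2, plated at 1.2 × 10^5 cells/plate. Dosed in duplicate 18 h after plating (final ethanol <0.2%). After 4 days, NBT reduction read by counting 200 cells for formazan deposits. ED50 is the concentration giving 50% maturation, from dose-response curves; repeated 2 to 3 times, mean reported. Ratio = ED50 of 1α,25-(OH)2D3 / ED50 of analogue.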

[3] = Induction of transcriptional activity in rat ROS 17/2.8 cells after 16 hrs by 24-hydroxylase luciferase reporter gene assay; type: functional; conditions: for EC50: Rattus norvegicus, 16 h, read-out: ED50 (the source's name)
Summary of the method: (§2)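 ROS 17/2.8 cells stably transfected with 24-hydroxylase promoter–luciferase reporter, dosed over a range of concentrations. Harvested 16 h after dosing; luciferase read on a luminometer. ED50 is the concentration raising luciferase activity by 50%, from dose-response curves. Ratio = ED50 of 1α,25-(OH)2D3 / ED50 of analogue.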

[4] = system: Rattus norvegicus; test: Induction of bone calcium mobilization into serum of Sprague-Dawley rat assessed as total serum calcium level at 35100 pmol, ip administered 4 doses at 24 hrs interval measured 24 hrs post last dose (reference value: 4.5 mg/dL); type: functional
Summary of the method: (§3)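 Group-housed rats on Diet 11 (0.47% Ca) + AEK oil for 1 week, then 0.02% Ca for 3 weeks, then 0.47% Ca for 1 week, then 2 weeks on 0.02% Ca. Dosing in the final week: four ip doses about 24 h apart. Blood taken from the severed neck 24 h after the last dose; serum calcium measured as the bone calcium mobilization index.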

[5] = system: HL-60; test: Potency index, ratio of 1alpha,25-(OH)2D3 ED50 to compound ED50 for induction of differentiation of human HL60 promyelocytes to monocytes; type: functional; summary of the method: as §1
[6] = system: Rattus norvegicus; test: Induction of intestinal calcium transport in Sprague-Dawley rat assessed as ratio of serosal calcium to mucosal calcium level at 35100 pmol, ip administered 4 doses at 24 hrs interval measured 24 hrs post last dose by everted gut sac method (reference value: 4.3); type: functional
[7] = system: Rattus norvegicus; test: Induction of intestinal calcium transport in Sprague-Dawley rat assessed as ratio of serosal calcium to mucosal calcium level at 7020 pmol, ip administered 4 doses at 24 hrs interval measured 24 hrs post last dose by everted gut sac method (reference value: 4.3); type: functional
[8] = target: T2, Vitamin D3 receptor (Rattus norvegicus, UniProt P13053); test: Displacement of [3H]-1alpha25-(OH)2D3 from full length recombinant rat vitamin D receptor by scintillation counting analysis
T2 sequence (P13053 whole entry): T1 sequence (whole entry)
Summary of the method: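 [3H]-1α,25(OH)2D3 at 1 nM final plus unlabeled ligand (ethanol ≤10%), incubated overnight on ice. Bound ligand captured on hydroxylapatite, washed with Tris–EDTA/0.5% Triton X-100, scintillation counted. Ki from dose-response curves using Kd 0.2 nM; duplicates on two to three occasions.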

[9] = system: Rattus norvegicus; test: Induction of bone calcium mobilization into serum of Sprague-Dawley rat assessed as total serum calcium level at 7020 pmol, ip administered 4 doses at 24 hrs interval measured 24 hrs post last dose (reference value: 4.5 mg/dL); type: functional; summary of the method: as §3
[10] = Potency index, ratio of 1alpha,25-(OH)2D3 ED50 to compound ED50 for induction of transcriptional activity in rat ROS 17/2.8 cells; type: functional; summary of the method: as §2
[11] = system: Rattus norvegicus; test: Induction of bone calcium mobilization into serum of Sprague-Dawley rat assessed as serum calcium level at 780 pmol, ip administered 4 doses at 24 hrs interval measured 24 hrs post last dose (reference value: 4.9 mg/dL); type: functional; summary of the method: as §3
[12] = system: Rattus norvegicus; test: Induction of bone calcium mobilization into serum of Sprague-Dawley rat assessed as serum calcium level at 35100 pmol, ip administered 4 doses at 24 hrs interval measured 24 hrs post last dose (reference value: 4.9 mg/dL); type: functional; summary of the method: as §3
[13] = system: Rattus norvegicus; test: Induction of intestinal calcium transport in Sprague-Dawley rat assessed as ratio of serosal calcium to mucosal calcium level at 780 pmol, ip administered 4 doses at 24 hrs interval measured 24 hrs post last dose by everted gut sac method (reference value: 4.1); type: functional
[14] = system: Rattus norvegicus; test: Induction of intestinal calcium transport in Sprague-Dawley rat assessed as ratio of serosal calcium to mucosal calcium level at 7020 pmol, ip administered 4 doses at 24 hrs interval measured 24 hrs post last dose by everted gut sac method (reference value: 4.1); type: functional
[15] = system: Rattus norvegicus; test: Induction of intestinal calcium transport in Sprague-Dawley rat assessed as ratio of serosal calcium to mucosal calcium level at 35100 pmol, ip administered 4 doses at 24 hrs interval measured 24 hrs post last dose by everted gut sac method (reference value: 4.1); type: functional
[16] = system: Rattus norvegicus; test: Induction of bone calcium mobilization into serum of Sprague-Dawley rat assessed as serum calcium level at 7020 pmol, ip administered 4 doses at 24 hrs interval measured 24 hrs post last dose (reference value: 4.9 mg/dL); type: functional; summary of the method: as §3
[17] = system: Rattus norvegicus; test: Induction of bone calcium mobilization into serum of Sprague-Dawley rat assessed as total serum calcium level at 105300 pmol, ip administered 4 doses at 24 hrs interval measured 24 hrs post last dose (reference value: 4.5 mg/dL); type: functional; summary of the method: as §3
[18] = system: Rattus norvegicus; test: Induction of intestinal calcium transport in Sprague-Dawley rat assessed as ratio of serosal calcium to mucosal calcium level at 105300 pmol, ip administered 4 doses at 24 hrs interval measured 24 hrs post last dose by everted gut sac method (reference value: 4.3); type: functional
[19] = system: Rattus norvegicus; test: Induction of bone calcium mobilization into serum of Sprague-Dawley rat assessed as total serum calcium level at 260 pmol, ip administered 4 doses at 24 hrs interval measured 24 hrs post last dose (reference value: 4.5 mg/dL); type: functional; summary of the method: as §3
[20] = system: Rattus norvegicus; test: Induction of bone calcium mobilization into serum of Sprague-Dawley rat assessed as serum calcium level at 87 pmol, ip administered 4 doses at 24 hrs interval measured 24 hrs post last dose (reference value: 4.9 mg/dL); type: functional; summary of the method: as §3

Structure (SMILES)	Ratio Ki [1]	ED50 [2]	ED50 [3]	Ratio ED50 [5]	Ratio [7]	Ki [8] [nM]	Activity [9] [mg/dL]	Ratio ED50 [10]	EC50 [2] [nM]	other results
C=C1/C(=C\C=C2/[C@H](C)CC[C@]3(C)[C@@H]([C@H](C)CCCC(C)(C)O)CC[C@@H]23)C[C@@H](O)C[C@@H]1O	0.005	5 ×10⁻⁶ M	5 ×10⁻⁸ M	0.0001	7.9	20	4.3	0.006		Activity [4]: 4.6 mg/dL; Ratio [6]: 6.2
C=C1CC[C@]2(C)[C@@H]([C@H](C)CCCC(C)(C)O)CC[C@H]2/C1=C/C=C1C[C@@H](O)C[C@H](O)C1	0.005		5 ×10⁻⁸ M	0.002	5.3	20	4.3	0.006	1000	Activity [4]: 4.4 mg/dL; Ratio [6]: 4.6
C[C@H](CCCC(C)(C)O)[C@H]1CC[C@H]2/C(=C/C=C3C[C@@H](O)C[C@H](O)C3)[C@@H](C)CC[C@]12C	0.5	9 ×10⁻⁹ M	3 ×10⁻¹⁰ M	0.2		0.2		1		Activity [11]: 4.8 mg/dL; Activity [12]: 5.4 mg/dL; Ratio [13]: 5; Ratio [14]: 10.1; Ratio [15]: 8.8; Activity [16]: 4.5 mg/dL
C/C=C1\CC[C@]2(C)[C@@H]([C@H](C)CCCC(C)(C)O)CC[C@H]2\C1=C\C=C1C[C@@H](O)C[C@H](O)C1	< 1e-05			0.0001	6.6	> 10000	4.6	0.0001	10000	EC50 [3]: 1000 nM; Activity [17]: 4.5 mg/dL; Ratio [18]: 7.3
C=C1/C(=C\C=C2/CCC[C@]3(C)[C@@H]([C@H](C)CCCC(C)(C)O)CC[C@@H]23)C[C@@H](O)C[C@@H]1O [CALCITRIOL]		2 ×10⁻⁹ M	3 ×10⁻¹⁰ M							Activity [11]: 7.3 mg/dL; Activity [19]: 5.6 mg/dL; Activity [20]: 6.2 mg/dL
C=C1CC[C@]2(C)[C@@H]([C@H](C)CCCC(C)(C)O)CC[C@H]2/C1=C/C=C1/C[C@@H](O)C[C@H](O)[C@@H]1C	< 1e-05		9 ×10⁻⁸ M	0.0001		> 10000		0.003	10000	
C=C1CC[C@]2(C)[C@@H]([C@H](C)CCCC(C)(C)O)CC[C@H]2/C1=C/C=C1/C[C@@H](O)C[C@H](O)[C@H]1C	< 1e-05			0.0001		> 10000		0.0001	10000	EC50 [3]: 1000 nM
